In assay [1] the target is Histone deacetylase 2 (Homo sapiens, UniProt Q92769). Description: Inhibition of HDAC2 in human HeLa cell nuclear extracts in presence of dithiothreitol by HDAC fluorescent assay.
The subject of assay [2] is MCF7. Description: Antiproliferative activity against human MCF7 cells after 48 hrs by MTT assay. Type of assay: functional, cell-based. The settings on record: MCF7, 48 h. In a few lines:
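MCF-7 cells were grown in DMEM with 10% fetal bovine serum at 37 °C under 5% CO₂, then plated and incubated overnight. Compounds were added as 10-fold serial dilutions. MTT (0.5 mg/mL in serum-free medium) was added for 4 h, formazan was dissolved in DMSO, and absorbance was read at 570 nm. IC₅₀ was determined in triplicate, with at least three repeat experiments.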

Assay [3] deals with Histone deacetylase 1 (Homo sapiens, UniProt Q13547). The assay can be described thus: Inhibition of human HDAC1 in presence of dithiothreitol by HDAC fluorescent assay.
Sequence of Histone deacetylase 1 (Q13547 whole entry): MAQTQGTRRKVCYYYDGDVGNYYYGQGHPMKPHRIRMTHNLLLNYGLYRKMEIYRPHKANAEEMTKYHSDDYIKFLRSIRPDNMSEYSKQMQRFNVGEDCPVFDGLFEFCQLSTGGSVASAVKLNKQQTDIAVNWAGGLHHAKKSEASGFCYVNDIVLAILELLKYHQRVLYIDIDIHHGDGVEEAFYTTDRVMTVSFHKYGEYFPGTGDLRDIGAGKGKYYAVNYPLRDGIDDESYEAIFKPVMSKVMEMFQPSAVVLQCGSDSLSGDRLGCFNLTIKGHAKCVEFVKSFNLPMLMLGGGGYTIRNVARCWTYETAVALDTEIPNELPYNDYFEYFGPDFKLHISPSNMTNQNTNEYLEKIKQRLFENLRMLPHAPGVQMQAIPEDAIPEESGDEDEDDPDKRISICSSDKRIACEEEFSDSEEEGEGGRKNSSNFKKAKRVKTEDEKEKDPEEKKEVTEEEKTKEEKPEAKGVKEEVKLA

The record followed here is ChEMBL document CHEMBL2021837, “A novel series of l-2-benzyloxycarbonylamino-8-(2-pyridyl)-disulfidyloctanoic acid derivatives as histone deacetylase inhibitors: design, synthesis and molecular modeling study” (Eur J Med Chem, 2012).

Structures are written as SMILES.

Sequence of Histone deacetylase 2 (Q92769 whole entry): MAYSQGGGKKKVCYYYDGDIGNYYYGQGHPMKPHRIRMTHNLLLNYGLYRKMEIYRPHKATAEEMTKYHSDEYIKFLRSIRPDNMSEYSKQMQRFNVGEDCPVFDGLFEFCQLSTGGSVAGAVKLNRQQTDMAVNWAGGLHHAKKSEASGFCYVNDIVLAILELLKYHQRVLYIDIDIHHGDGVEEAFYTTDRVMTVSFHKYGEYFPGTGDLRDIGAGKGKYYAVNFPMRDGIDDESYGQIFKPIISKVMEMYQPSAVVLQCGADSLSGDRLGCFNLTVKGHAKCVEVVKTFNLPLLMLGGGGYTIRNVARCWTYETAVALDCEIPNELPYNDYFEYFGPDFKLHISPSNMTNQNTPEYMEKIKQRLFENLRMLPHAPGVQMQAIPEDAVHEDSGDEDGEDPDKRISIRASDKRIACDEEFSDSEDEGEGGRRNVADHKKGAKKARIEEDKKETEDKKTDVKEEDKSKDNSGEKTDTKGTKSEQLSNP

With `O=C(N[C@@H](CCCCCCSSc1ccccn1)C(=O)OCc1ccc(-c2ccccc2)cc1)OCc1ccccc1`, the IC50 (as a rule, the concentration that inhibits the measured activity by half) is 40.7 nM in assay [1], 15600 nM in assay [2] and 64.1 nM in assay [3].

Consider `O=C(N[C@@H](CCCCCCSSc1ccccn1)C(=O)Nc1cccc2ccccc12)OCc1ccccc1`, for which the IC50 in assay [1] was determined as 38.2 nM; in assay [2], 15300 nM; in assay [3], 65.2 nM.

For `O=C(N[C@@H](CCCCCCSSc1ccccn1)C(=O)NC1CCCCC1)OCc1ccccc1`, the IC50 turned out to be 44.1 nM in assay [1], 19600 nM in assay [2] and 66.9 nM in assay [3].

Take `O=C(N[C@@H](CCCCCCSSc1ccccn1)C(=O)Nc1nc(-c2ccccc2)cs1)OCc1ccccc1`: the IC50 came to 3.9 nM in assay [1], 3200 nM in assay [2] and 5.1 nM in assay [3].

On to `O=C(N[C@@H](CCCCCCSSc1ccccn1)C(=O)Nc1ccccc1-c1ccccc1)OCc1ccccc1`, for which the results for the IC50 in assay [1], in assay [2] and in assay [3] were 45.2 nM, 20800 nM and 71.2 nM, respectively.

As to `O=C(N[C@@H](CCCCCCSSc1ccccn1)C(=O)Nc1ccc(-c2ccccc2)cc1)OCc1ccccc1`, the figures for the IC50 in assay [1], in assay [2] and in assay [3] were 46.6 nM, 18100 nM and 70.9 nM, respectively.

Regarding `O=C(N[C@@H](CCCCCCSSc1ccccn1)C(=O)NC1c2ccccc2-c2ccccc21)OCc1ccccc1`, the IC50 came out at 48.1 nM in assay [1], 17200 nM in assay [2] and 68.2 nM in assay [3].

Consider `O=C(N[C@@H](CCCCCCSSc1ccccn1)C(=O)OCC1c2ccccc2-c2ccccc21)OCc1ccccc1`, for which the IC50 in assay [1] was 5.2 nM; in assay [2], 3500 nM; in assay [3] it was 7.6 nM.

For `O=C(N[C@@H](CCCCCCSSc1ccccn1)C(=O)OCc1ccc([N+](=O)[O-])cc1)OCc1ccccc1`, the IC50 in assay [1] worked out at 45.5 nM; in assay [2] it was 16900 nM; in assay [3], 64.4 nM.

As to `O=C(N[C@@H](CCCCCCSSc1ccccn1)C(=O)OCc1cccc([N+](=O)[O-])c1)OCc1ccccc1`, the IC50 in assay [1] came out at 48.5 nM; in assay [2], 15200 nM; in assay [3], 66.7 nM.

Consider `O=C(N[C@@H](CCCCCCSSc1ccccn1)C(=O)OCc1ccc2ccccc2c1)OCc1ccccc1`, for which the IC50 in assay [1] worked out at 40.3 nM; in assay [2], 14800 nM; in assay [3], 65.2 nM.

As for `O=C(N[C@@H](CCCCCCSSc1ccccn1)C(=O)OCc1cccc2ccccc12)OCc1ccccc1`, the values for the IC50 in assay [1], in assay [2] and in assay [3] were 39.6 nM, 15300 nM and 64.7 nM, respectively.

On to `O=C(N[C@@H](CCCCCCSSc1ccccn1)C(=O)OCc1c2ccccc2cc2ccccc12)OCc1ccccc1`, for which the 50% inhibitory concentration (IC50) is 43.6 nM in assay [1], 14000 nM in assay [2] and 59.2 nM in assay [3].

`CC(/C=C/C(=O)NO)=C\[C@@H](C)C(=O)c1ccc(N(C)C)cc1` [TRICHOSTATIN] displayed an IC50 in assay [2] of 1700 nM.
